The text below walks through data of ChEMBL document CHEMBL2412961, “CD4 mimics as HIV entry inhibitors: lead optimization studies of the aromatic substituents” (Bioorg Med Chem, 2013).

The test system of data set [1] is PM1. As to the kind of experiment: Induction of conformational change in human immunodeficiency virus 1 JR-FL R5 subtype B gp120 infected in human PM1 cells assessed as increase in binding affinity to monoclonal antibody 4C11 at 100 uM after 15 mins by FACS analysis. It counts as cell-based. In outline: (§1)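 PM1 cells chronically infected with JR-FL (R5, subtype B) were pre-incubated with CD4 mimic for 15 min, with sCD4 at 0.5 µg/mL as reference. They were then incubated with CD4i mAb 4C11 at 4 °C for 15 min, washed with PBS and stained with FITC anti-human IgG. Flow cytometry read the 4C11 mean fluorescence intensity on gated PM1 cells, with anti-CD19 as control antibody. There were at least two independent experiments.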

Data set [2] deals with PM1. In words: Induction of conformational change in human immunodeficiency virus 1 JR-FL R5 subtype B gp120 infected in human PM1 cells assessed as increase in binding affinity to monoclonal antibody 4C11 at 25 to 100 uM after 15 mins by FACS analysis. It counts as cell-based. In outline: as §1
A general note: In flow cytometry, cells or beads pass a laser one at a time.

A short description of data set [3]: Cytotoxicity against CCR5-expressing human PM1 cells assessed as reduction of cell viability after 7 days by WST8 assay. It counts as cell-based. The method, boiled down:
(§2)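 PM1/CCR5 cells were infected with the HIV-1 R5 primary isolate YTA, or mock-infected for cytotoxicity, and incubated with compound at 37 °C for 7 days. Viability was read by WST-8 (Cell Counting Kit-8). IC50 is the concentration giving 50% protection from virus-induced cytopathogenicity. CC50 is the concentration giving 50% loss of viability in mock-infected cells. Assays were run in duplicate or triplicate.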
(Tetrazolium assays rely on reduction of a dye to a coloured formazan, in cell work by metabolically active cells.)

The test system of data set [4] is Human immunodeficiency virus 1. As to the kind of experiment: Antiviral activity against Human immunodeficiency virus 1 R5 primary isolate YTA48P infected in CCR5-expressing human PM1 cells assessed as inhibition of virus-induced cytopathogenicity after 7 days by WST8 assay. As to conditions: PM1, 168 h. It counts as functional, organism-based. The method, boiled down: as §2

Calls of active or inactive are those of the source. The rule behind the calls is not given here. A value given as a limit tells only on which side of the number the result lay.

Turning to `O=C(Nc1ccc(Cl)c(F)c1)C(=O)NC1CC2(CCCCC2)NC2(CCCCC2)C1` (stereo not given), the outcome with PM1 [1] and in the data set on PM1 [2] was Active. Further, the CC50 (usually the concentration giving 50% cytotoxicity) at 168 h in data set [3] is 11 µM. Further, the concentration for half-maximal inhibition (IC50) (usually the concentration at which inhibition is half-maximal) in data set [4] is 230 nM.
In the case of `CC1(C)CC(NC(=O)C(=O)Nc2ccc(Cl)c(F)c2)CC(C)(C)N1`, in the data set on PM1 [1], the result was Active. Moreover, the CC50 at 168 h in data set [3] came to 94 µM. Moreover, the IC50 in data set [4] amounted to 320 nM.
Regarding `Cc1cc(NC(=O)C(=O)NC2CC3(CCCCC3)NC3(CCCCC3)C2)ccc1Cl` (stereo not given), in the data set with PM1 [1], the outcome was Active. In addition, the half-maximal cytotoxic concentration (CC50) at 168 h in data set [3] worked out at 15 µM. Also, the half-maximal inhibitory concentration (IC50) in data set [4] was 2600 nM.
With `Cc1ccc(NC(=O)C(=O)NC2CC3(CCCCC3)NC3(CCCCC3)C2)cc1Br` (stereo not given), the outcome in the data set with PM1 [1] was Active. Further, in data set [3], the CC50 at 168 h was 11 µM. Moreover, the IC50 in data set [4] worked out at 3200 nM.
The corresponding values for `Cc1cc(NC(=O)C(=O)NC2CC(C)(C)NC(C)(C)C2)ccc1Cl` are “Active”, 38 µM and 3300 nM.
As to `Cc1ccc(NC(=O)C(=O)NC2CC3(CCCCC3)NC3(CCCCC3)C2)cc1F` (stereo not given), the result in the data set on PM1 [1] was Active. For the same compound, in data set [3], the CC50 at 168 h came out at 91 µM. In data set [4], the IC50 came out at 540 nM.
As to `Cc1ccc(NC(=O)C(=O)NC2CC3(CCCCC3)NC3(CCCCC3)C2)cc1Cl` (stereo not given), the result in the data set with PM1 [1] was Active. Also, the CC50 at 168 h in data set [3] was found to be 11 µM. Further, the IC50 in data set [4] stood at 6200 nM.
`CC1(C)CC(NC(=O)C(=O)Nc2ccc(Cl)cc2)CC(C)(C)N1`: in data set [4], the half-maximal inhibitory concentration (IC50) was found to be 610 nM.
`O=C(Nc1ccc(Cl)c(Cl)c1)C(=O)NC1CC2(CCCCC2)NC2(CCCCC2)C1` (stereo not given): in the data set with PM1 [1], the result was Active. In addition, the CC50 at 168 h in data set [3] was 11 µM. In addition, the IC50 in data set [4] was determined as 620 nM.
For the compound `Cc1ccc(NC(=O)C(=O)NC2CC(C)(C)NC(C)(C)C2)cc1`, in data set [4], the half-maximal inhibitory concentration (IC50) was found to be 9000 nM.
Regarding `Cc1ccc(NC(=O)C(=O)NC2CC(C)(C)NC(C)(C)C2)cc1F`, the result in the data set on PM1 [1] was Active. In addition, the 50% cytotoxic concentration (CC50) at 168 h in data set [3] was determined as 110 µM. In addition, the concentration for half-maximal inhibition (IC50) in data set [4] turned out to be 2800 nM.
Turning to `O=C(Nc1ccc(Cl)cc1)C(=O)NC1CC2(CCCCC2)NC2(CCCCC2)C1` (stereo not given), in data set [4], the half-maximal inhibitory concentration (IC50) worked out at 430 nM.
As for `CC1(C)CC(NC(=O)C(=O)Nc2ccc(Cl)c(Cl)c2)CC(C)(C)N1`, the outcome with PM1 [1] was Active. Moreover, the half-maximal cytotoxic concentration (CC50) at 168 h in data set [3] came out at 36 µM. The IC50 in data set [4] was 4100 nM.
For `Cc1ccc(NC(=O)C(=O)NC2CC(C)(C)NC(C)(C)C2)cc1Br` the same measures were “Active”, 32 µM and above 10000 nM.
`Cc1ccc(NC(=O)C(=O)NC2CC(C)(C)NC(C)(C)C2)cc1Cl`: the outcome in the data set with PM1 [1] was Active. The 50% cytotoxic concentration (CC50) at 168 h in data set [3] is 62 µM. Further, the IC50 in data set [4] stood at 3200 nM.
